The test system of assay [1] is Staphylococcus aureus. Description: Antibacterial activity against methicillin-resistant Staphylococcus aureus after 18 hrs by agar microdilution method. It is filed as functional. The method in brief:
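MRSA clinical isolate from Songklanakarin Hospital. Compounds were dissolved in DMSO, serially 2-fold diluted and mixed 1:100 into melted Mueller-Hinton agar, giving final concentrations of 128 to 0.03 μg/mL. Inoculum was spotted onto the agar and incubated at 35 °C for 18 h. MIC was the lowest concentration with no visible growth. Vancomycin was the positive control; DMSO-agar was the growth control.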

Assay [2] relates to Staphylococcus aureus. Description: Antibacterial activity against methicillin-resistant Staphylococcus aureus at 16 ug/mL after 18 hrs by agar microdilution method. It is filed as functional, organism-based.
For assay [3], the system named is Staphylococcus aureus. As to the kind of experiment: Antibacterial activity against methicillin-resistant Staphylococcus aureus at 32 ug/mL after 18 hrs by agar microdilution method. It is filed as functional, organism-based.

Converted amounts (≈) assume the structure as drawn. The source made the active and inactive calls.

One may read the MIC as the smallest concentration in the dilution series that meets the test's criterion for growth inhibition. Read a low MIC as inhibition by little substance. Regarding `CC(C)=CCc1c(O)cc2oc3c(O)ccc(CCC(C)(C)O)c3c(=O)c2c1O` [NIGROLINEAXANTHONE N], in the assay on Staphylococcus aureus [1], the lowest concentration to inhibit growth (MIC) was 4 mg/L (≈ 10 µM). As to `CCOC(C)(C)CCc1c(O)cc2oc3c(O)ccc(CCC(C)(C)O)c3c(=O)c2c1O`, in the assay with Staphylococcus aureus [1], the result was inactive. Consider `CC(C)=CCc1ccc(O)c2oc3cc4c(c(O)c3c(=O)c12)CCC(C)(C)O4`, for which the outcome in the assay with Staphylococcus aureus [1] was inactive. `CC(C)(O)CCc1c2c(c(O)c3c(=O)c4cccc(O)c4oc13)CCC(C)(C)O2`: the outcome in the assay on Staphylococcus aureus [1] was inactive. The same measure, in the same setting: the value for `COC(C)(C)CCc1ccc(O)c2oc3cc(O)c(CC=C(C)C)c(O)c3c(=O)c12` was “inactive”.

Consider `CC(C)=CCc1c(O)c(CC=C(C)C)c2oc3c(O)cccc3c(=O)c2c1O`, for which the outcome in the assay with Staphylococcus aureus [2] was Active. For `CC(C)=CCc1c2c(c3oc4c(O)cccc4c(=O)c3c1O)C=CC(C)(C)O2`, in the assay on Staphylococcus aureus [3], the result was Active. With `CC(C)(O)CCc1ccc(O)c2oc3cc4c(c(O)c3c(=O)c12)C=CC(C)(C)O4`, the outcome with Staphylococcus aureus [1] was inactive. The same measure, in the same setting: to `CC(C)=CCC/C(C)=C/CCC1(C)C=Cc2c(cc(O)c3c(=O)c4cccc(O)c4oc23)O1` (configuration not stated) belongs “inactive”; to `CC(C)(O)CCc1ccc(O)c2oc3cc4c(c(O)c3c(=O)c12)CCC(C)(C)O4`, “inactive”; to `CC(C)=CCc1ccc(O)c2oc3cc4c(c(O)c3c(=O)c12)C=CC(C)(C)O4`, “inactive”. Same read-out and setting: the value for `CC(C)=CCc1c2c(c3oc4c(O)cccc4c(=O)c3c1O)CCC(C)(C)O2` was “inactive”.

The values are drawn from ChEMBL document CHEMBL1147256, “Antibacterial xanthones from the leaves of Garcinia nigrolineata” (2003).
